HSP90 refold inh – HSP90 refolding inhibition in rabbit reticulocyte lysate; luciferase refolding luminescence, 3 h; inhibition, % at 5.6 µM; 0.91% of 290,000 active; AID 1789;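 active means inhibition above the screen-wide mean plus 3 SD, computed separately per campaign, cut at about 16% in these data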;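 further: 0% = DMSO wells and 100% = 60 µM geldanamycin wells; inhibitors lower the luminescence because luciferase stays unfolded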
C8 TRAIL sens – sensitizes caspase-8 expressing cells to TRAIL; inhibition (viability loss, TRAIL sensitization), % at 10 µM; NB7+C8 cells + TRAIL, ATPlite viability luminescence; 1% of 360,000 active; AID 624354;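 active means compounds causing at least 50% loss of cell viability in the single-dose screen, relative to plate controls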
FLuc inh counter – counter-screen for luciferase assay inhibitors: firefly luciferase inhibition | 1.5% of 200,000 active | ATPLite firefly luciferase biochemical luminescence, 10 min | inhibition, % at 10 µM | AID 1006;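 active means inhibition above about 50% when tested at 10 µM, limit read from the data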
Target sequence (P08659 whole entry, looked up): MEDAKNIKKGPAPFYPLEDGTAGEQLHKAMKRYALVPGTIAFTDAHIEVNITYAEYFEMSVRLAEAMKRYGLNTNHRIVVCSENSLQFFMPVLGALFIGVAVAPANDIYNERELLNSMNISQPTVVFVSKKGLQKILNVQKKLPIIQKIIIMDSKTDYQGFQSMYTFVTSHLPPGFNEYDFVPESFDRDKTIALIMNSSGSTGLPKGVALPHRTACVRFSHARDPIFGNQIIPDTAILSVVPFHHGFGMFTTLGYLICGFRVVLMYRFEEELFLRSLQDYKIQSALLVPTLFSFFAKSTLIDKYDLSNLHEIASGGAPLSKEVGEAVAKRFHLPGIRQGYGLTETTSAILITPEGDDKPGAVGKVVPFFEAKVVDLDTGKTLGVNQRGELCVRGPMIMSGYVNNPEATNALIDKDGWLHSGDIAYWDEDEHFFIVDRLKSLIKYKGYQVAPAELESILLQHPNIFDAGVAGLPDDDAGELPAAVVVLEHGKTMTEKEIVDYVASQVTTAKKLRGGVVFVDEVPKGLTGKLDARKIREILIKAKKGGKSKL
PPC-1+TRAIL kill – PPC-1 cancer cell killing with TRAIL present. PPC-1 cells + TRAIL, ATPLite viability luminescence. cell killing (% activity), % at 4 µM or 5 µM. 0.41% of 220,000 active. AID 1443;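 active means cell killing above 50% in the first pass at 4 µM, then a duplicate retest at 5 µM averaging 50% or more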;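 further: plate controls were cells with TRAIL plus DMSO for no effect and medium-only wells lacking cells for full effect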
FLuc act counter – affects firefly luciferase, flagging false hits in luciferase stimulation screens; ATPlite luciferase biochemical, luminescence, 10 min; 0 = ATP-free wells, 1 = DMSO control; activation factor at 10 µM; 200,000 tested, under 10 active;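 active means luciferase activation factor, scaled between plate controls, of at least 2 with compound at 10 µM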
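Assay system: Luciferase/luciferin reagent mix; Medium: PBS as buffer for the ATP substrate; Dosing: test compounds dosed from 2 mM stocks in 100% DMSO; Times: 10 min, room temperature; Signal: luminescence from luciferase reaction; Read-out: luciferase activation; Controls: No-ATP low control, compound-free enzyme-plus-ATP high control.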
HSP90 inh confirm – confirmation of HSP90 inhibitors. inhibition, % at 5.9 µM. rabbit reticulocyte lysate, luciferase refolding luminescence, 3 h. AID 1846. 64% of 2,300 active. shares compounds with HSP90 refold inh; in the data active means inhibition above about 18%;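 further: 0% = vehicle wells and 100% = reference inhibitor wells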
FLuc counter – counter-screen for HSP90 inhibitors: inhibitors of firefly luciferase | shares compounds with HSP90 refold inh | purified native firefly luciferase, luminescence | inhibition, % at 5.9 µM | 48% of 2,300 active;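 active means inhibition above the mean inhibition of all tested sample wells plus 3 SD, cut at about 10% in these data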;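 further: 0% = DMSO with luciferase and 100% = wells lacking luciferase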
The depositor's hits bear a star; . = no result shown. Hits are enriched below; roughly 2% of the tested compounds scored in any of these assays.

SMILES	HSP90 refold inh	C8 TRAIL sens	FLuc inh counter	PPC-1+TRAIL kill	FLuc act counter	HSP90 inh confirm	FLuc counter
Cc1cccc(C)c1NC(=O)C(C1CC1)n1c(-c2ccc(C(F)(F)F)cc2)nc2ccccc21 (centres undefined)	.	13	.	.	.	.	.
O=C(NC1CCCC1)C1CCN(C(=O)c2ccc(Cl)cc2Cl)CC1	1	-5	.	.	.	.	.
O=C(N/N=C/c1ccc(-c2ccccc2[N+](=O)[O-])o1)c1cccnc1	32*	-7	-7	19	1.1	6	-8
COC(=O)N/N=C/c1cc(C)n(-c2ccc(Br)cc2)c1C	1	3	.	7	.	.	.
CCN(Cc1ccncc1)C(=O)c1ccccc1NS(=O)(=O)c1ccc(Br)cc1	21*	7	.	20	.	-6	-11
Cc1[nH]c2ccccc2c1NC(=O)CN1CCN(C(=O)c2ccco2)CC1	2	5	.	20	.	.	.
Cc1ccc(Nc2ccc(C(=O)O)cc2N)cc1	20*	.	-6	1	1.1	4	-20
CCc1nnc(NC(=O)CSc2nc3c(cc2C#N)CCCC3)s1	25*	58*	-2	-35	1	2	-4
Cc1nn(C(C)(C)C)c(C)c1/C=N/OC(=O)Nc1ccc(Cl)c(Cl)c1	78*	-4	.	-10	.	86*	85*
COc1cccc(-c2cc(NC(C)=O)c3ncc(-c4ccc(OC)c(OC)c4)n3c2)c1	.	-5	.	.	.	.	.
COCC(C)n1c(C)cc(C(=O)COC(=O)c2n[nH]c3ccccc23)c1C (centres undefined)	47*	58*	76*	8	0.2	48*	45*
Cc1ccc(CSc2sc(C(=O)c3ccccc3)c(N)c2C#N)cc1	-4	-5	-9	-1	1.1	.	.
CC(=NOC(=O)C1CCCCC1)c1nccs1	.	1	.	.	.	.	.
Nc1ccc(C(=O)N2CCN(S(=O)(=O)c3ccc(Br)cc3)CC2)cc1[N+](=O)[O-]	.	11	.	.	.	.	.
Cc1cccc(/C(N)=N/OC(=O)c2ccc(Cl)cc2Cl)c1	21*	62*	90*	46	0.1	37*	50*
CC(=O)N1c2ccccc2N=C(c2ccc3c(c2)OCO3)C1C(=O)NCc1ccccc1 (centres undefined)	.	-3	.	.	.	.	.
O=C(Nc1ccc(N2CCCC(O)C2)cc1)c1snc2c(=O)[nH]cnc12 (centres undefined)	19*	49	66*	47	0.3	15	-4
O=C(N/N=C/c1ccccc1F)c1cc2c(ccc3ccccc32)o1	-2	3	.	.	.	.	.
COc1cccc(C(=O)/C=C2\Sc3ccccc3N2C)c1	0	51*	79*	50	0.2	.	.
CCO/C(C)=N/Oc1cncnc1	.	-9	.	.	.	.	.
Cc1oc(-c2ccc(Cl)cc2)cc1C(=O)O	20*	16	.	7	.	18*	4
O=C(COC(=O)c1cccs1)c1ccc2ccccc2c1	0	-6	37	28	0.6	.	.
COCCn1c(C)cc(C2=NNC(=Nc3ccc(OC)cc3)SC2)c1C	4	12	-2	7	1	.	.
CC(=O)c1c[nH]c(C(=O)NCc2ccccc2Cl)c1	-1	5	.	.	.	.	.
O=[N+]([O-])c1ccc(O)c(N=Cc2sc3ccccc3c2O)c1	21*	21	11	14	0.9	-2	-10
SMILES	HSP90 refold inh	C8 TRAIL sens	FLuc inh counter	PPC-1+TRAIL kill	FLuc act counter	HSP90 inh confirm	FLuc counter
O=C(Nc1ccc2nc3n(c(=O)c2c1)CCCCC3)c1c(F)ccc([N+](=O)[O-])c1F	24*	68*	.	.	.	6	3
O=C(NCCN1CCC(n2c(=O)[nH]c3ccccc32)CC1)c1ccc(F)cc1Cl	.	-13	.	.	.	.	.
CCc1nc2c(OCc3cc(Cl)cc(Cl)c3)cccn2c1N(C)C(=O)c1ccc(OC)cc1	.	22	.	.	.	.	.
O=C(c1cc(-c2ccc3c(c2)OCO3)on1)N1CCN(c2ccccc2)CC1	9	12	31	3	0.7	.	.
C[n+]1cccc2c(Br)ccc([O-])c21	19*	-1	.	4	.	3	-2
Cc1cc(/C=C2\SC(=O)N(C)C2=O)c(C)n1-c1ccc(S(N)(=O)=O)cc1	-1	-4	.	.	.	.	.
CNS(=O)(=O)c1cc(Nc2ncnc3sccc23)ccc1C	1	-1	.	.	.	.	.
CCOc1ccc(S(=O)(=O)N2CCC(C(=O)Nc3cc(S(C)(=O)=O)ccc3Cl)CC2)cc1	.	4	.	.	.	.	.
Cc1ccc(NC(=O)O/N=C/c2c(C)nn(C(C)(C)C)c2C)cc1Cl	86*	21	.	10	.	87*	88*
COC(=O)c1ccc(NC(=O)C[n+]2ccccc2C)cc1	20*	-10	.	.	.	1	-4
Cc1[nH]c2ccccc2c1/C=N/Nc1cccc(C(=O)O)c1	54*	1	.	-19	.	54*	41*
Cc1cccc(NCc2cc(Cl)cc(Cl)c2O)n1	18*	-1	-4	37	1	-2	-4
CCCCNC(=S)NNC(=O)c1cc(-c2cccnc2)nc2ccccc12	-1	8	.	.	.	.	.
COc1ccc(CC(=O)N(C)c2ccccc2)cc1S(=O)(=O)N1CCOCC1	.	-14	.	.	.	.	.
COc1ccc2nc(NC(=O)CCNC(=O)c3ccco3)sc2c1	.	4	.	.	.	.	.
Cc1cc(C)nc(Nc2nc(-c3ccccc3)cs2)n1	28*	77*	.	.	.	51*	37*
COC(=O)c1c(C)[nH]c(C(=O)/C=C/c2ccc(C)cc2)c1C	14	11	.	5	.	.	.
O=C(Nc1ccc(N2CCOCC2)cc1)c1cnccn1	46*	78*	.	.	.	67*	44*
Cc1cccc(NC(=O)Oc2ccc(Cl)c3cccnc23)c1	.	19	.	.	.	.	.

Source: PubChem
